Holding throughout (type): functional
In assay [1] the target is T1, Ecdysone receptor (Bombyx mori) (UniProt P49881).
T1 sequence (whole entry): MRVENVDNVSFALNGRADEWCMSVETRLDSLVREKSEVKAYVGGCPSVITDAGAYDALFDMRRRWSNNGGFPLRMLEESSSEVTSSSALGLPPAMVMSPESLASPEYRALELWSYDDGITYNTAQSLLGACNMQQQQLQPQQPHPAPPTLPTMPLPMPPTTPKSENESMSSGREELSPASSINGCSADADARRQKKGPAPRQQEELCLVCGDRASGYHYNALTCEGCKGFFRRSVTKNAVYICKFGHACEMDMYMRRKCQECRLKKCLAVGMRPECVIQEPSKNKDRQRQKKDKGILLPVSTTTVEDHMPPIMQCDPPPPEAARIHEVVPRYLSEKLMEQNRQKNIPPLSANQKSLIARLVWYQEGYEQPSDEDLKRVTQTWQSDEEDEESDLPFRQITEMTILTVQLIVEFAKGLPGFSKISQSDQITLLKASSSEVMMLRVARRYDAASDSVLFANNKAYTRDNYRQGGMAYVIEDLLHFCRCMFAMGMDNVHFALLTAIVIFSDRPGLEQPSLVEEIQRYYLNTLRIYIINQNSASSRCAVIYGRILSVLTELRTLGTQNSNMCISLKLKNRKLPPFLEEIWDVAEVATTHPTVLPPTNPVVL
Description: Agonist activity against Bombyx mori ecdysone receptor. Summed up: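 HEK-293 clone Z3 stably expressing Bombyx mori EcR with a β-galactosidase reporter under an ecdysone response element. Cells seeded at 2.5 × 10⁴ cells mL⁻¹ and held 24 h at 37 °C, 5% CO₂. Ligands from 10 mM DMSO stocks were diluted 100-fold in medium (final DMSO 0.03%). Luminescence read at 48 h; dose-response value is the dose giving 50% of maximal transactivation.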

A further assay concerns HEK293. In words: Dose response transactivation assay result expressed as dose affording 50% of max transactivation. The note with it: Homo sapiens, read-out: LC50. Summed up:
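HEK-293 clone Z3 engineered to express Bombyx mori EcR, with a β-galactosidase gene under an ecdysone response element. Cells seeded at 2.5 × 10⁴ cells mL⁻¹, grown 24 h at 37 °C in 5% CO₂, then dosed across a concentration series from 10 mM DMSO stocks. Final DMSO 0.03%. Bioluminescent β-gal readout at 48 h; value is dose giving 50% of maximum transactivation.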

A short description of assay [2]: Ratio of max level of gene expression of compound to max level of gene expression with compound 1d. The method, boiled down: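 Dose-response assay in Z3 HEK-293 cells (Bombyx mori EcR, ecdysone response element–β-galactosidase reporter), 48 h ligand exposure, final DMSO 0.03%, bioluminescent read-out. Value is the compound's maximal reporter expression divided by the maximal expression given by the reference dibenzoylhydrazine ecdysone agonist.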

Compound `Cc1ccccc1C(=O)NC1(C(=O)c2ccccc2)CCCC1` registered a Fold induction in assay [1] of 2.

As for `COc1cccc(C(=O)NC2(C(=O)c3cc(C)cc(C)c3)CCCC2)c1C`, the EC50 (transactivation) with HEK293 was 1.9 µM. In assay [1], this compound had a Fold induction of 660. In addition, in assay [2], the Rel Max FI came out at 0.85.

As for `COc1ccc(C(=O)C2(NC(=O)c3cccc(OC)c3C)CCCC2)cc1`, in assay [1], the Fold induction stood at 5.

As for `COc1cccc(C(=O)NC2(C(=O)c3ccc(F)cc3)CCCC2)c1C`, in the assay on HEK293, the EC50 (transactivation) was determined as 15 µM. For the same compound, the Fold induction in assay [1] worked out at 218. Also, in assay [2], the Rel Max FI stood at 0.14.

As to `CCC(CC)(NC(=O)c1cccc(OC)c1C)C(=O)c1cc(C)cc(C)c1`, the EC50 (transactivation) with HEK293 was determined as 4.5 µM. The Fold induction in assay [1] turned out to be 1000. Besides, the Rel Max FI in assay [2] stood at 0.6.

With `CCC(CC)(NC(=O)c1cccc(OC)c1C)C(=O)c1cccc(C)c1`, the EC50 (transactivation) in the assay on HEK293 came to 6.6 µM. The compound further had a Fold induction in assay [1] of 525. Also, the Rel Max FI in assay [2] is 0.25.

For the compound `CCC(CC)(NC(=O)c1cccc(OC)c1C)C(=O)c1cccc(OC)c1`, the EC50 (transactivation) in the assay on HEK293 was 33.3 µM. The Fold induction in assay [1] came to 256. Further, the Rel Max FI in assay [2] stood at 0.01.

For the compound `CCC(CC)(NC(=O)c1cccc(OC)c1C)C(=O)c1ccccc1OC`, the EC50 (transactivation) in the assay on HEK293 was 6.2 µM. In addition, in assay [1], the Fold induction was 384. Besides, in assay [2], the Rel Max FI is 0.29.

On to `CCC(CC)(NC(=O)c1cccc(OC)c1C)C(=O)c1ccc(C)cc1`, for which the Fold induction in assay [1] was found to be 8.

In turn, `CCC(CC)(NC(=O)c1cccc(OC)c1C)C(=O)c1ccc(OC)cc1` came in with a Fold induction in assay [1] of 4.

`COc1cccc(C(=O)NC(C)(C(=O)c2ccc(F)c(C)c2)C(C)C)c1C` (stereo unspecified): the Rel Max FI in assay [2] was 0.24.

With `COc1cccc(C(=O)NC2(C(=O)c3ccc(F)c(C)c3)CCCC2)c1C`, the EC50 (transactivation) in the assay with HEK293 worked out at 3.5 µM. The Fold induction in assay [1] was determined as 487. Further, the Rel Max FI in assay [2] worked out at 0.43.

In the case of `COc1cccc(C(=O)NC(C)(C)C(=O)c2ccccc2)c1`, the Fold induction in assay [1] turned out to be 1.

Regarding `COc1cccc(C(=O)NC(C)(C)C(=O)c2ccccc2)c1C`, the Fold induction in assay [1] stood at 2.

As to `COc1cccc(C(=O)NC2(C(=O)c3ccccc3)CCCC2)c1`, the Fold induction in assay [1] amounted to 2.

`CCC(CC)(NC(=O)c1cccc(OC)c1C)C(=O)c1ccccc1C` showed a Fold induction in assay [1] of 5.

Turning to `COc1cccc(C(=O)NC(C)(C(=O)c2ccc(C)cc2)C(C)C)c1C` (stereo unspecified), the EC50 (transactivation) with HEK293 was determined as 20 µM. In assay [1], this compound yielded a Fold induction of 31. Further, the Rel Max FI in assay [2] was determined as 0.05.

Regarding `CCC(CC)(NC(=O)c1cccc(OC)c1C)C(=O)c1ccc(F)c(C)c1`, the EC50 (transactivation) with HEK293 was found to be 10.4 µM. Further, the Fold induction in assay [1] stood at 223. In addition, the Rel Max FI in assay [2] worked out at 0.07.

Turning to `COc1ccccc1C(=O)C1(NC(=O)c2cccc(OC)c2C)CCCC1`, in the assay with HEK293, the EC50 (transactivation) is 5.2 µM. The Fold induction in assay [1] came to 1200. In assay [2], the Rel Max FI was 0.7.

Turning to `COc1cccc(C(=O)NC(C)(C(=O)c2cccc(C)c2)C(C)C)c1C` (stereo unspecified), in the assay with HEK293, the EC50 (transactivation) stood at 8.6 µM. Besides, in assay [1], the Fold induction was determined as 370. Besides, in assay [2], the Rel Max FI was found to be 0.47.

In turn, `CC(C)(NC(=O)c1ccc2c(c1)OCO2)C(=O)c1ccccc1` yielded a Fold induction in assay [1] of 1.

On to `O=C(NC1(C(=O)c2ccccc2)CCCC1)c1ccccc1`, for which, in assay [1], the Fold induction amounted to 2.

For `COc1cccc(C(=O)NC(C)(C(=O)c2ccccc2)C(C)C)c1C` (stereo unspecified), the EC50 (transactivation) in the assay with HEK293 turned out to be 33.3 µM. Moreover, the Fold induction in assay [1] was determined as 71. Further, the Rel Max FI in assay [2] was determined as 0.04.

For `CCC(CC)(NC(=O)c1cccc(OC)c1C)C(=O)c1ccccc1`, the Fold induction in assay [1] is 11.

In the case of `COc1cccc(C(=O)NC(C)(C(=O)c2ccccc2C)C(C)C)c1C` (stereo unspecified), in the assay with HEK293, the EC50 (transactivation) came to 18 µM. The same compound yielded a Fold induction in assay [1] of 452. Also, the Rel Max FI in assay [2] turned out to be 0.26.

`CC(C)(NC(=O)c1ccccc1)C(=O)c1ccccc1` yielded a Fold induction in assay [1] of 1.

With `O=C(NC1(C(=O)c2ccccc2)CCCC1)c1ccc2c(c1)OCO2`, in assay [1], the Fold induction stood at 1.

Take `COc1cccc(C(=O)NC(C)(C(=O)c2cc(C)cc(C)c2)C(C)C)c1C` (stereo unspecified): in the assay on HEK293, the EC50 (transactivation) stood at 2.1 µM. The same compound showed a Fold induction in assay [1] of 751. The Rel Max FI in assay [2] worked out at 0.75.

The compound `Cc1ccccc1C(=O)NC(C)(C)C(=O)c1ccccc1` returned a Fold induction in assay [1] of 1.

Consider `COc1ccccc1C(=O)C(C)(NC(=O)c1cccc(OC)c1C)C(C)C` (stereo unspecified), for which the EC50 (transactivation) with HEK293 was 15 µM. The compound further had a Fold induction in assay [1] of 599. For the same compound, the Rel Max FI in assay [2] amounted to 0.2.

As for `COc1cccc(C(=O)NC2(C(=O)c3ccccc3C)CCCC2)c1C`, the Fold induction in assay [1] turned out to be 30.

Take `COc1cccc(C(=O)NC2(C(=O)c3ccccc3)CCCC2)c1C`: the EC50 (transactivation) in the assay on HEK293 worked out at 2.7 µM. In assay [1], this compound showed a Fold induction of 71. The Rel Max FI in assay [2] is 0.14.

As for `COc1cccc(C(=O)C(C)(NC(=O)c2cccc(OC)c2C)C(C)C)c1` (stereo unspecified), the EC50 (transactivation) in the assay with HEK293 stood at 25.5 µM. The Fold induction in assay [1] worked out at 35. Also, the Rel Max FI in assay [2] was 0.12.

For the compound `COc1cccc(C(=O)NC2(C(=O)c3cccc(C)c3)CCCC2)c1C`, the EC50 (transactivation) in the assay with HEK293 was 3.4 µM. Moreover, the Fold induction in assay [1] worked out at 291. Further, in assay [2], the Rel Max FI was 0.46.

Take `COc1cccc(C(=O)NC2(C(=O)c3ccc(C)cc3)CCCC2)c1C`: the Fold induction in assay [1] came to 21.

Turning to `COc1cccc(C(=O)C2(NC(=O)c3cccc(OC)c3C)CCCC2)c1`, the Rel Max FI in assay [2] was 0.12.

As to `CCc1ccc(C(=O)NC(C)(C)C(=O)c2ccccc2)cc1`, in assay [1], the Fold induction turned out to be 2.

Regarding `CCC(CC)(NC(=O)c1cccc(OC)c1C)C(=O)c1ccc(F)cc1`, the EC50 (transactivation) with HEK293 is 13.7 µM. In assay [1], this compound registered a Fold induction of 60. The Rel Max FI in assay [2] came to 0.04.

For the origin of these results see ChEMBL document CHEMBL1136556, “Synthesis and SAR of alpha-acylaminoketone ligands for control of gene expression” (2003).
